For series [1], the target named is T1, P-gp (ABCB1) (Homo sapiens, UniProt P08183). As to the kind of experiment: Activation of human P-gp expressed in high five insect cell membrane vesicles by measuring the vanadate-sensitive ATPase activity of P-gp at 0.5 uM preincubated for 5 mins in the presence of sodium orthovanadate measured after 20 mins by colorimetric method. The settings on record: read-out: Activity.

For series [2], the target named is T1, P-gp (ABCB1). Description: Inhibition of human P-gp expressed in high five insect cell membrane vesicles by measuring the vanadate-sensitive ATPase activity of P-gp at 2.5 uM preincubated for 5 mins in the presence of sodium orthovanadate measured after 20 mins by colorimetric method.
Series [3] deals with T1, P-gp (ABCB1). As to the kind of experiment: Inhibition of human P-gp expressed in high five insect cell membrane vesicles by measuring the vanadate-sensitive ATPase activity of P-gp at 0.5 uM preincubated for 5 mins in the presence of sodium orthovanadate measured after 20 mins by colorimetric method.
Series [4] deals with T1, P-gp (ABCB1). Description: Activation of human P-gp expressed in high five insect cell membrane vesicles by measuring the vanadate-sensitive ATPase activity of P-gp at 2.5 uM preincubated for 5 mins in the presence of sodium orthovanadate measured after 20 mins by colorimetric method. The settings on record: read-out: Activity.
The target of series [5] is T1, P-gp (ABCB1). As to the kind of experiment: Activation of human P-gp expressed in high five insect cell membrane vesicles by measuring the vanadate-sensitive ATPase activity of P-gp at 0.05 uM preincubated for 5 mins in the presence of sodium orthovanadate measured after 20 mins by colorimetric method. As to conditions: read-out: Activity; call rule not given here.
In series [6] the target is T2, Cytochrome P450 3A4 (Homo sapiens, UniProt P08684). As to the kind of experiment: Inhibition of CYP3A4 (unknown origin). The series is classed as ADME.
Series [7] can be described thus: Cytotoxicity in parental HEK293-pcDNA 3.1 transfected cells assessed as cell survival at 10 uM after 72 hrs by MTT assay. The series is classed as cell-based. As to conditions: human, parental HEK293 cells transfected with pcDNA 3.1. The gist of the method:
(§1)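 HEK293 cells stably transfected with empty pcDNA3.1 vector or ABCB1 vector, kept in DMEM with 10% FBS, 1% penicillin/streptomycin, and 2 mg/mL G418 at 37°C in 5% CO2. Cells were seeded at 5000/well, and after 24 h treated with test compound alone, diluted from 10 mM DMSO stocks into medium. After 72 h, viability was read by MTT (4 mg/mL, 4 h), with formazan dissolved in DMSO and absorbance read at 570 nm.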
In general terms: Tetrazolium dyes change colour on reduction, which living cells bring about.

Series [8] in a line: Cytotoxicity in P-gp tranfected HEK293 cells assessed as cell survival at 10 uM after 72 hrs by MTT assay. The class given is ADME, cell-based. As to conditions: human, P-gp transfected HEK293 cells. The gist of the method:
as §1

The subject of series [9] is HEK293. Description: Potentiation of paclitaxel-induced cytotoxicity against parental HEK293-pcDNA 3.1 transfected cells assessed as fold reduction in paclitaxel IC50 at 10 uM pre-incubated for 1 hr before paclitaxel addition and measured after 72 hrs by MTT assay. The class given is functional, Homo sapiens. In short, it runs like this: (§2)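 HEK293 cells stably transfected with ABCB1 or empty pcDNA3.1 vector, kept in G418. Seeded at 5000/well and grown 24 h, then given modulator at 10 μM for 1 h before serially diluted paclitaxel (up to 10 μM). MTT read at 570 nm after 72 h. Paclitaxel IC50 from four experiments in triplicate. Fold resistance = IC50 with modulator ÷ IC50 of paclitaxel alone in vector-control cells.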

Series [10] has as its target T3, ATP-dependent translocase ABCB1 (Homo sapiens, UniProt P08183). As to the kind of experiment: Inhibition of human P-gp transfected in HEK293 cells assessed as potentiation of paclitaxel-induced cytotoxicity by measuring fold reduction in paclitaxel IC50 at 10 uM pre-incubated for 1 hr before paclitaxel addition and measured after 72 hrs by MTT assay. The class given is cell-based. As to conditions: hek293, 72 h. In short, it runs like this: as §2

Series [11] addresses T4, CYP3A4 (Homo sapiens, UniProt P08684). As to the kind of experiment: (§3) Inhibition of CYP3A4 (unknown origin) at 25 uM by fluorescence based-vivid CYP450 green screening kit based assay. The class given is ADME.
For series [12], the target named is T4, CYP3A4. As to the kind of experiment: Inhibition of CYP3A4 (unknown origin) at 50 uM by fluorescence based-vivid CYP450 green screening kit based assay. The class given is ADME.
Series [13] deals with T3, ATP-dependent translocase ABCB1. Description: Displacement of [125I]-IAAP from human P-gp expressed in high five insect cell membrane vesicles preincubated for 10 mins followed by photocrosslinking for 10 mins by exposing under UV light for 10 mins by SDS-PAGE based method. As to conditions: for inhibition (INH): human, 10 min. The gist of the method:
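Membrane vesicles from P-gp-expressing High Five insect cells (65–75 μg protein/100 μL) incubated with compound (0–5 or 0–10 μM) in 50 mM MES-Tris pH 6.8, 150 mM NaCl, 37 °C, 10 min; moved to 4 °C, 4–5 nM [125I]-IAAP added under subdued light; 366 nm UV 10 min; P-gp band incorporation quantified after SDS-PAGE, DMSO-only as 100%.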
A general note: In a radioligand displacement assay an active substance lowers the binding of a labelled ligand.

For series [14], the target named is T1, P-gp (ABCB1). Description: Displacement of [125I]-IAAP from human P-gp expressed in high five insect cell membrane vesicles at >5 uM preincubated for 10 mins followed by photocrosslinking for 10 mins by exposing under UV light for 10 mins by SDS-PAGE based method. The settings on record: probe [125I]-IAAP, read-out: Imax. In short, it runs like this: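 Membrane vesicles (65–75 μg protein/100 μL) incubated with compound (0–5 or 0–10 μM) in 50 mM MES-Tris pH 6.8, 150 mM NaCl, 37 °C 10 min, then moved to 4 °C. 4–5 nM [125I]-IAAP (2200 Ci/mmol) added under subdued light, cross-linked at 366 nm UV 10 min. P-gp band incorporation quantified after SDS-PAGE, DMSO-only sample = 100%.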

The target of series [15] is T1, P-gp (ABCB1). As to the kind of experiment: Inhibition of human P-gp expressed in high five insect cell membrane vesicles by measuring the vanadate-sensitive ATPase activity of P-gp at 0.05 uM preincubated for 5 mins in the presence of sodium orthovanadate measured after 20 mins by colorimetric method.
Series [16] concerns the target T2, Cytochrome P450 3A4. The description is as §3. As to conditions: 25 µM. The series is classed as ADME.

T4 sequence (P08684 whole entry): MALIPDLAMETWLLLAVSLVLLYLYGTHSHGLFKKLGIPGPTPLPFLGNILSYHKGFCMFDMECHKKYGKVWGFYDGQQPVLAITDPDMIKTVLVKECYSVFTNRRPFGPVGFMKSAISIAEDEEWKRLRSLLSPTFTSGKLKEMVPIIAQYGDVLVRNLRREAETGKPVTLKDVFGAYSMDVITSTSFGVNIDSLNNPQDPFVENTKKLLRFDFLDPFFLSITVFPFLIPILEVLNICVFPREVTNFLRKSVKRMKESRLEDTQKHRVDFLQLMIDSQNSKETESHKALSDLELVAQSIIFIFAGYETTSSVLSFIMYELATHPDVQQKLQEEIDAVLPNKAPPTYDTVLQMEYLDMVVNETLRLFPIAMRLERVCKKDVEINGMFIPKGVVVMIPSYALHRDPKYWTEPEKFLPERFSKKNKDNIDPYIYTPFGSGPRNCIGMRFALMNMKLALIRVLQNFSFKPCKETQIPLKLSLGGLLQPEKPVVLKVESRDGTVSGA
T3 sequence (P08183 whole entry): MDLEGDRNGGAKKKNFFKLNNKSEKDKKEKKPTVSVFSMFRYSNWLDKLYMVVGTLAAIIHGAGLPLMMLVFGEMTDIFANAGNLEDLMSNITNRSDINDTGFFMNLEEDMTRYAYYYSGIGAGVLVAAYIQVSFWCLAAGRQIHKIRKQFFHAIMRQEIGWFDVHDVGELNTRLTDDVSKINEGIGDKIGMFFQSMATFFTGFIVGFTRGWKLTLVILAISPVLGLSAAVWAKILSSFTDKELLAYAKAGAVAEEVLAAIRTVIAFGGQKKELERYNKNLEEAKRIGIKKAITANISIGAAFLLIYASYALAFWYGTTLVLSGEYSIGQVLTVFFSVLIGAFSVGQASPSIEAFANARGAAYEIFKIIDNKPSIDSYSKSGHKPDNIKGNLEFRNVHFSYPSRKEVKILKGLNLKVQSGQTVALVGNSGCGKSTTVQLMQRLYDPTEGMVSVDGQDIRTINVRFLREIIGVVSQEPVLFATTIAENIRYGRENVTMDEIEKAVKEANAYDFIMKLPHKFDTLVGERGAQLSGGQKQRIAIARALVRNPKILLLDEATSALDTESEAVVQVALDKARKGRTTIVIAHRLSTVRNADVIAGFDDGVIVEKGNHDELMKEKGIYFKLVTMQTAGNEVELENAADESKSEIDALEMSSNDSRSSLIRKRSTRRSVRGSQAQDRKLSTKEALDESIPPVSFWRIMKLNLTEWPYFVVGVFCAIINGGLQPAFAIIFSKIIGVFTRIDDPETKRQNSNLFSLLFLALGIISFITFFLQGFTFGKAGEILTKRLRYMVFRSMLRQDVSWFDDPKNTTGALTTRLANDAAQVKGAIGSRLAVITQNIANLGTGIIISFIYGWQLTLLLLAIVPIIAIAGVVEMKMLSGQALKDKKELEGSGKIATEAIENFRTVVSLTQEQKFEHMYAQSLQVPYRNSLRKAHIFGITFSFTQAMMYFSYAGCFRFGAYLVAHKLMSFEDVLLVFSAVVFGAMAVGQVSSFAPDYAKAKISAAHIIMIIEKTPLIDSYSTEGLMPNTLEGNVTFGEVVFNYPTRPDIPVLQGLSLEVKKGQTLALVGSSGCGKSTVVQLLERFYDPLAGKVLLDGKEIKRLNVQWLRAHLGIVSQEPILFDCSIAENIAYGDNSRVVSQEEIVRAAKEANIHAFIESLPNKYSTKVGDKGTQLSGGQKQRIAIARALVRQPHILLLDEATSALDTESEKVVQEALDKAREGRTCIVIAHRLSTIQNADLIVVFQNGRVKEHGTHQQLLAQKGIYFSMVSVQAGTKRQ
T1 sequence (P08183 whole entry): as above
T2 sequence (P08684 whole entry): as the sequence (P08684 whole entry) above

`COc1cc(C(=O)NC(c2nc(C(=O)NC3CCC(C(F)(F)F)CC3)cs2)C(C)C)cc(OC)c1OC` (stereo not drawn): the activity at 20 min, 0.5 µM in series [1] was no more than 10%. For the same molecule, in series [2], the inhibition at 20 min, 2.5 µM was 21.7%.
With `COc1cc(C(=O)NC(Cc2ccc(O)cc2)c2nc(C(=O)NC3CCC(F)(F)CC3)cs2)cc(OC)c1OC` (stereo not drawn), in series [3], the inhibition at 20 min, 0.5 µM is 22.4%. The inhibition at 20 min, 2.5 µM in series [2] is 23%.
On to `CC(C)[C@H](NC(=O)C1CCC(F)(F)CC1)c1nc(C(=O)NC2CCC(F)(F)CC2)cs1`, for which the activity at 20 min, 0.5 µM in [1] was no more than 10%. The inhibition at 20 min, 2.5 µM in [2] worked out at 16.4%.
Regarding `COc1cc(C(=O)N[C@H](c2nc(C(=O)NCC3CCC(F)(F)CC3)cs2)C(C)C)cc(OC)c1OC`, in [3], the inhibition at 20 min, 0.5 µM stood at 27%. The activity at 20 min, 2.5 µM in series [4] came to 20.7%.
Regarding `COc1cc(C(=O)N[C@H](c2nc(C(=S)NC3CCC(F)(F)CC3)cs2)C(C)C)cc(OC)c1OC`, the inhibition at 20 min, 0.5 µM in [3] was 37.4%. The inhibition at 20 min, 2.5 µM in series [2] worked out at 25.9%.
Turning to `COc1cc(C(=O)N[C@H](c2nc(C(=O)Nc3ccccc3C(=O)c3ccccc3)cs2)C(C)C)cc(OC)c1OC`, the activity at 20 min, 0.05 µM in series [5] is 54%. In series [6], this molecule returned an IC50 of 8230 nM. Moreover, the viability at 72 h, 10 µM in series [7] and in series [8] was greater than 80% each time. For the same molecule, the activity at 20 min, 0.5 µM in series [1] was 83%. Further, the “fold change (FC)” value in series [9] was found to be 1; in series [10], 0.6. The activity at 20 min, 2.5 µM in series [4] was 88%.
As to `COc1cc(C(=O)N[C@H](c2nc(C(=O)NC3CCC(F)(F)CC3)cs2)C(C)C)cc(OC)c1OC`, in series [11], the inhibition at 25 µM came out at 9.32%. This molecule displayed an inhibition at 50 µM in [12] of 28.7%. Also, the viability at 72 h, 10 µM in series [7] and in series [8] was greater than 80% throughout. Also, the IC50 in series [13] turned out to be 100 nM. Further, the “inhibition (INH)” value in [13] is recorded as “Dose-dependent effect”. The inhibition at 20 min, 0.5 µM in series [3] was 30.7%. For the same molecule, the “fold change (FC)” value in [9] and in [10] was 0.6 each time. For the same molecule, the inhibition at 20 min, 2.5 µM in series [2] was 33.9%. Moreover, the Emax at 10 min in series [14] was 90%.
With `COc1cc(C(=O)N[C@H](c2nc(C(=O)NC3CCCCC3)cs2)C(C)C)cc(OC)c1OC`, the inhibition at 25 µM in [11] was 7.03%. Moreover, the inhibition at 20 min, 0.05 µM in series [15] is 20%. In addition, the inhibition at 50 µM in [12] amounted to 52%. Besides, the viability at 72 h, 10 µM in series [7] and in series [8] was greater than 80% each time. For the same molecule, in series [3], the inhibition at 20 min, 0.5 µM is 18%. Moreover, the “fold change (FC)” value is 1 in [9] and 0.6 in [10].
On to `CC(C)[C@H](NC(=O)c1cc(F)c(F)c(F)c1)c1nc(C(=O)NC2CCC(F)(F)CC2)cs1`, for which the inhibition at 20 min, 0.5 µM in series [3] came out at 16.6%. Moreover, in series [2], the inhibition at 20 min, 2.5 µM came to 23.3%.
With `COc1cc(C(=O)NC(Cc2ccccc2)c2nc(C(=O)NC3CCC(F)(F)CC3)cs2)cc(OC)c1OC` (stereo not drawn), the “inhibition (INH)” value is recorded as “Not Active” in series [16] and “Dose-dependent effect” in series [13]. Moreover, testing at 50 µM in [12] gave an inhibition of 32.9%. The viability at 72 h, 10 µM in series [7] and in [8] was greater than 80% each time. This molecule also showed an IC50 in series [13] of 760 nM. In addition, the inhibition at 20 min, 0.5 µM in [3] was found to be 39.6%. For the same molecule, the “fold change (FC)” value was 0.5 in series [9] and 1.7 in series [10]. Further, in series [2], the inhibition at 20 min, 2.5 µM came out at 42.5%.
Consider `CC(C)[C@H](NC(=O)c1cccc(N)c1)c1nc(C(=O)Nc2ccccc2C(=O)c2ccccc2)cs1`, for which, in series [5], the activity at 20 min, 0.05 µM came out at 376%. In series [11], this molecule returned an inhibition at 25 µM of 43.6%. Moreover, the inhibition at 50 µM in series [12] stood at 83.3%. For the same molecule, the viability at 72 h, 10 µM in series [7] and in series [8] was greater than 80% throughout. Moreover, in series [1], the activity at 20 min, 0.5 µM amounted to 308%. In addition, the “fold change (FC)” value in [9] is on record as 0.5; in series [10] it was 17.9.
As for `COc1cc(C(=O)N[C@H](c2nc(C(=O)N[C@@H]3CCCc4ccccc43)cs2)C(C)C)cc(OC)c1OC`, the viability at 72 h, 10 µM in series [7] and in series [8] was greater than 80% throughout. In [1], the activity at 20 min, 0.5 µM was found to be 33.9%. In addition, the “fold change (FC)” value in [9] is recorded as 1.4; in series [10], 2.9. Also, the activity at 20 min, 2.5 µM in series [4] was 31.3%.
As to `COc1ccc(CCN(C)CCCC(C#N)(c2ccc(OC)c(OC)c2)C(C)C)cc1OC` (stereo not drawn), the viability at 72 h, 10 µM in series [7] and in series [8] was greater than 80% in each case. Further, in series [9], the “fold change (FC)” value is on record as 0.9.
Regarding `O[C@@H](COc1cccc2ncccc12)CN1CCN([C@@H]2c3ccccc3[C@@H]3[C@H](c4ccccc42)C3(F)F)CC1` [ZOSUQUIDAR], the viability at 72 h, 10 µM in [7] and in series [8] was greater than 80% in each case.

In general, inhibition refers to the drop in the measured response relative to a control, in per cent. What is called IC50 is the point on the concentration scale where inhibition reaches its midpoint. A word on the viability: it is a read-out of living cells in per cent, often relative to untreated cells.

The record behind these values is ChEMBL document CHEMBL4024781, “Comprehensive Synthesis of Amino Acid-Derived Thiazole Peptidomimetic Analogues to Understand the Enigmatic Drug/Substrate-Binding Site of P-Glycoprotein” (J Med Chem, 2018).
